Test results: ChEMBL document CHEMBL1121968, “Phospholipid-nucleoside conjugates. 3. Syntheses and preliminary biological evaluation of 1-beta-D-arabinofuranosylcytosine 5'-monophosphate-L-1,2-dipalmitin and selected 1-beta-D-arabinofuranosylcytosine 5-diphosphate-L-1,2-diacylglycerols” (1982)

Assays:
[1] = tested on: Mus musculus; assay: Median survival time expressed as (T/C) was measured at dose of 40 mg/kg/day X5; 20.0/7.5; format: functional
Summary of the method: (§1)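 C3D2F1/J mice (groups of six, av wt 25 g) were inoculated ip with 1×10^6 L1210 lymphoid leukemia cells. Dosing started 24 h after implantation and continued daily through day 5. Read-outs were median survival time of treated versus controls (T/C, 24 controls), %ILS = (T/C − 1)×100, 30-day survivors, and weight change on day 8.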

[2] = tested on: Mus musculus; assay: Percent increase in life span calculated as (T/C-1)X100 at a dose of 40 mg/kg/day X5; format: functional; summary of the method: as §1
[3] = In vitro antiproliferative activity was measured in mouse L1210 lymphoid leukemia cell line; settings: read-out: ED50 (the source's name)
[4] = tested on: Mus musculus; assay: Median survival time expressed as (T/C) was measured at dose of 10 mg/kg/day *5; 15.0/7.5; format: functional; summary of the method: as §1
[5] = tested on: MPC-11; assay: In vitro antiproliferative activity was measured in mouse myeloma MPC-11 cell line; format: functional; settings: read-out: ED50 (the source's name)
[6] = species: Mus musculus; assay: Number of mice survived after 30 days; format: functional; summary of the method: as §1
[7] = tested on: Mus musculus; assay: Percent increase in life span calculated as (T/C-1)X100 at a dose of 20 mg/kg/day X5; format: functional; summary of the method: as §1
[8] = tested on: Mus musculus; assay: Percent increase in life span calculated as (T/C-1)X100 at a dose of 10 mg/kg/day *5; format: functional; summary of the method: as §1
[9] = tested on: Mus musculus; assay: Change in weight of mouse on day 8 was measured in L1210 lymphoid leukemia inoculated mice after ip administration at dose of 20 mg/kg/day X5; format: functional; settings: route intraperitoneal
Summary of the method: (§2)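 C3D2F1/J mice, groups of six, average weight 25 g, were inoculated ip with 1×10^6 L1210 lymphoid leukemia cells following NCI protocol. Dosing was ip, daily, starting 24 h after tumor implantation and continuing through day 5. Body-weight change in g/mouse was recorded on day 8. Pooled controls were 24 mice.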

[10] = tested on: Mus musculus; assay: Change in weight of mouse on day 8 was measured in L1210 lymphoid leukemia inoculated mice after ip administration at dose of 40 mg/kg/day X5; format: functional; settings: route intraperitoneal; summary of the method: as §2
[11] = tested on: Mus musculus; assay: Median survival time expressed as (T/C) was measured at dose of 20 mg/kg/day X5; 18.0/7.5; format: functional; summary of the method: as §1
[12] = tested on: Mus musculus; assay: Change in weight of mouse on day 8 was measured in L1210 lymphoid leukemia inoculated mice after ip administration at dose of 10 mg/kg/day *5; format: functional; settings: route intraperitoneal; summary of the method: as §2
[13] = tested on: MPC-11; assay: In vitro lethal dose was measured in mouse myeloma MPC-11 cell line; format: functional; settings: read-out: LD50 (the source's name)
[14] = tested on: Mus musculus; assay: Median survival time expressed as (T/C) was measured at dose of 60 mg/kg/day x5; 8.5/8.0; format: functional; summary of the method: as §1
[15] = tested on: Mus musculus; assay: Change in weight of mouse on day 8 was measured in L1210 lymphoid leukemia inoculated mice after ip administration at dose of 60 mg/kg/day X5; format: functional; settings: route intraperitoneal; summary of the method: as §2
[16] = tested on: Mus musculus; assay: Percent increase in life span calculated as (T/C-1)X100 at a dose of 60 mg/kg/day X5; format: functional; summary of the method: as §1
[17] = tested on: Mus musculus; assay: Median survival time expressed as (T/C) was measured at dose of 10 mg/kg/day *5; 14.0/7.5; format: functional; summary of the method: as §1
[18] = tested on: Mus musculus; assay: Median survival time expressed as (T/C) was measured at dose of 40 mg/kg/day X5; 19.0/7.5; format: functional; summary of the method: as §1
[19] = tested on: Mus musculus; assay: Change in weight of mouse on day 8 was measured in L1210 lymphoid leukemia inoculated mice after ip administration at dose of 50 mg/kg/day X5; format: functional; settings: route intraperitoneal; summary of the method: as §2
[20] = tested on: Mus musculus; assay: Median survival time expressed as (T/C) was measured at dose of 50 mg/kg/day *5; 14.0/8.0
[21] = tested on: Mus musculus; assay: Percent increase in life span calculated as (T/C-1)X100 at a dose of 25 mg/kg/day X5; format: functional; summary of the method: as §1
[22] = tested on: Mus musculus; assay: Median survival time expressed as (T/C) was measured at dose of 25 mg/kg/day X5; 20.0/7.0
[23] = tested on: Mus musculus; assay: Median survival time expressed as (T/C) was measured at dose of 40 mg/kg/day X5; 24.5/8.5; format: functional; summary of the method: as §1
[24] = tested on: Mus musculus; assay: Change in weight of mouse on day 8 was measured in L1210 lymphoid leukemia inoculated mice after ip administration at dose of 25 mg/kg/day X5; format: functional; settings: route intraperitoneal; summary of the method: as §2
[25] = tested on: Mus musculus; assay: Median survival time expressed as (T/C) was measured at dose of 40 mg/kg/day X5; format: functional; summary of the method: as §1
[26] = tested on: Mus musculus; assay: Median survival time expressed as (T/C) was measured at dose of 20 mg/kg/day X5; format: functional; summary of the method: as §1
[27] = tested on: Mus musculus; assay: Median survival time expressed as (T/C) was measured at dose of 10 mg/kg/day *5; format: functional; summary of the method: as §1

Compound | ILS at 40 mg/kg/day [2] [%] | EC50 [3] [µM] | EC50 [5] [µM] | Survivors [6] | ILS at 20 mg/kg/day [7] [%] | ILS at 10 mg/kg/day [8] [%] | Weight change [9] [g mouse-1] | Weight change [10] [g mouse-1] | T/C [11] [days] | Weight change [12] [g mouse-1] | CC50 [13] [µM] | also measured
CCCCCCCCCCCCCCCCCC(=O)OC[C@H](COP(=O)(O)OP(=O)(O)OC[C@H]1O[C@@H](n2ccc(N)nc2=O)[C@@H](O)[C@@H]1O)OC(=O)CCCCCCCCCCCCCCCCC | 167 | 20 | 195 | 0 | 140 | 100 | 1.1 | -0.4 | 18 | 1.2 | 164 | T/C [1]: 20 days; T/C [4]: 15 days
CCCCCCCCCCCCCC(=O)OC[C@H](COP(=O)(O)OP(=O)(O)OC[C@H]1O[C@@H](n2ccc(N)nc2=O)[C@@H](O)[C@@H]1O)OC(=O)CCCCCCCCCCCCC | 153 | 16 | 15 | 0 | 140 | 87 | 1.15 | 0.1 | 18 | 1.8 | 15.2 | T/C [14]: 8.5 days; Weight change [15]: -4.6 g mouse-1; ILS at 60 mg/kg/day [16]: 6%; T/C [17]: 14 days; T/C [18]: 19 days
CCCCCCCCCCCCCCCC(=O)OC[C@H](COP(=O)(O)OC[C@H]1O[C@@H](n2ccc(N)nc2=O)[C@@H](O)[C@@H]1O)OC(=O)CCCCCCCCCCCCCCC |  | 13.4 |  | 0 |  |  |  |  |  |  |  | Weight change [19]: 1.7 g mouse-1; T/C [20]: 14 days
CCCCCCCCCCCCCCCC(=O)OC[C@H](COP(=O)(O)OP(=O)(O)OC[C@H]1O[C@@H](n2ccc(N)nc2=O)[C@@H](O)[C@@H]1O)OC(=O)CCCCCCCCCCCCCCC | 188 | 9.6 | 65 | 1 |  |  |  | -1.8 |  |  | 68.5 | ILS at 25 mg/kg/day [21]: 186%; T/C [22]: 20 days; T/C [23]: 24.5 days; Weight change [24]: 1.57 g mouse-1
Nc1ccn([C@@H]2O[C@H](CO)[C@@H](O)[C@@H]2O)c(=O)n1 [CYTARABINE] | 65 | 0.1 | 0.99 | 0 | 65 | 53 | 0.5 | 0.6 |  | 0.8 | 1.91 | T/C [25]: 14 days; T/C [26]: 14 days; T/C [27]: 13 days
